Cardio protect: protects H9c2 cardiomyocytes from peroxide injury; H2O2 injury protection, ATPLite, 2 h; protection from H2O2 cell death, % at 20 µM; hit rate 0.63% among 360,000; AID 588492;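 active = compounds giving at least 50% protection of heart cells from peroxide-induced death in the single-dose screen, raw or plate-pattern-corrected value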;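 also: 0% = DMSO wells with peroxide and 100% = DMSO wells without peroxide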
Neddylation inh: inhibitors of human cullin neddylation | P61081+Q13564 | TR-FRET cullin neddylation, biochemical | inhibition, % at 25 µM | hit rate 0.58% among 360,000 | AID 651699; in the data active = inhibition above about 36%
ASAP1 GAP inh: inhibitors of human ASAP1 ArfGAP activity | Q9ULH1 | ASAP1-stimulated ARF1 GTP hydrolysis, GDP FP detection | inhibition, % at 16.5 µM | hit rate 0.19% among 360,000 | AID 624377; in the data active = inhibition above about 25%;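 also: 0% = vehicle with enzyme and substrate and 100% = no enzyme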
Target sequence (Q9ULH1 325-724 limits assumed): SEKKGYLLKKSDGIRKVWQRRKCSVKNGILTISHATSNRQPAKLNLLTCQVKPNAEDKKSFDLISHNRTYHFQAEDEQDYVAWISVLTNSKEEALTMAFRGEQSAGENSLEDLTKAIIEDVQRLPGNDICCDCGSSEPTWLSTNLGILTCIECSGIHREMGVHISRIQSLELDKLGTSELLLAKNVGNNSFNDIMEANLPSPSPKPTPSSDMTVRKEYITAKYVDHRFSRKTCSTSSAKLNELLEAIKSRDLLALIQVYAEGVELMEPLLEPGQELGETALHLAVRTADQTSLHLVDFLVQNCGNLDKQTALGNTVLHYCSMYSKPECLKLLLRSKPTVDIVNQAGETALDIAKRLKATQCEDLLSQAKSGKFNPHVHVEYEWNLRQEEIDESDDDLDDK
ARFGAP1 inhibitor: rat ARFGAP1 inhibition; Q62848; Arfgap1-stimulated ARF1 GTP hydrolysis, GDP FP detection; inhibition, % at 16.5 µM; hit rate 0.26% among 360,000; AID 651572;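 active = inhibition above a per-plate limit, mean inhibition of low control wells plus 3 SD, cut at about 25% in these data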;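 also: 0% = DMSO wells with enzyme and 100% = wells lacking Arfgap1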
Target sequence (Q62848 1-136 limits assumed): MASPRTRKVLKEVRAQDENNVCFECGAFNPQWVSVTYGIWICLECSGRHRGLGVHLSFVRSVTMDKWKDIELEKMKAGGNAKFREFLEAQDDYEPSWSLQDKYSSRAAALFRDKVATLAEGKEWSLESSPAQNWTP
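System: truncated rat Arfgap1 GAP domain / Medium: HEPES-based buffer, pH 7.5 / Also added: N-terminally truncated human ARF1-GTP substrate / Incubation: enzyme reaction 120 min at 25 °C after 20 min preincubation / Measured by: FP of antibody-bound GDP Alexa 633 tracer, ex 620/em 688 nm / Replicates: singlicate, each compound tested once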
ASAP1 GAP conf: ASAP1 inhibition confirmed; shares compounds with ASAP1 GAP inh; ASAP1-stimulated Arf1 GTPase, GDP fluorescence polarization; inhibition, % at 16.5 µM; hit rate 37% among 620;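 active = mean inhibition over triplicates exceeds the hit threshold derived for the earlier primary screening run, cut at about 25% in these data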
ARFGAP1 confirm: confirmation of rat ARFGAP1 inhibitors. shares compounds with ARFGAP1 inhibitor. ARFGAP1-stimulated ARF1 GTP hydrolysis, GDP tracer FP. inhibition, % at 16.5 µM. hit rate 30% among 890. AID 651608;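 active = average inhibition over triplicates above the hit cutoff set in the earlier primary screen, cut at about 25% in these data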;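 also: 0% = Arfgap1 plus ARF1-GTP with DMSO and 100% = wells lacking Arfgap1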
Neddyl inh conf: confirmation of human cullin neddylation inhibitors; shares compounds with Neddylation inh; TR-FRET cullin neddylation biochemical assay; calls only at 25 µM; hit rate 13% among 1,800; in the data active = inhibition above about 40%;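 also: neddylation substrate is the cullin 1 ring ligase complex with SKP2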
* hit, by the source's call; i = inactive; nt = not tested or not shown; + = active, no number. Compounds with a hit are over-represented: about 1.6% of the library has one in this group of screens.

SMILES	Cardio protect	Neddylation inh	ASAP1 GAP inh	ARFGAP1 inhibitor	ASAP1 GAP conf	ARFGAP1 confirm	others
COC(=O)c1ccc(NC(=O)c2cn(-c3ccccc3)nc2-c2ccncc2)cc1	11	-8	31*	30*	51*	61*
O=C(CSc1nc2[nH]ncc2c(=O)n1-c1ccccc1)NCCc1ccccc1	-2	3	-8	-7	nt	nt
COc1ccc(-n2nnnc2SCC(=O)c2ccc3c(c2)OCCO3)c(OC)c1	-7	-103	53*	59*	51*	135*
CCOC(=O)[C@]12CCCC=C1N(Cc1ccccc1)C(=O)[C@H](CC(=O)N1CCOCC1)C2	nt	-9	-11	-3	nt	nt
O=c1cc(CCl)[nH]c2nc3ccccc3n12	3	42*	-2	1	nt	nt	Neddyl inh conf=i
O=C(Cn1cncc1-c1ccc([N+](=O)[O-])cc1)Nc1cccc2ccccc12	-9	-16	28*	41*	37*	46*
Cc1cc(NC(=O)COC(=O)[C@H](Cc2ccccc2)NC(=O)c2ccco2)no1	5	-5	1	5	nt	nt
CCNC(=O)CN1c2cccc3cccc(c23)S1(=O)=O	3	36	3	-5	nt	nt
CC(C)(C)S(=O)(=O)N1C[C@H]2C(=C(CCO)C[C@H]3C(=O)N(c4ccccc4)C(=O)[C@H]32)[C@@H]1CCO	nt	nt	-19	-1	nt	nt
CCOc1cc(/C=N/NC(=O)c2ccccc2OCc2ccc(F)cc2)ccc1O	43	12	3	5	nt	nt
O=C(N[C@H](C(=O)N1CCC[C@H]1C(=O)NC1CCCC1)C1CCCCC1)c1ccc(Cl)cc1Cl	nt	nt	14	5	nt	nt
CCN1CCN(Cc2ccc(NC(=O)c3ccc(C)c(NC(=O)c4c[nH]c5cc(C(F)(F)F)ccc5c4=O)c3)cc2C(F)(F)F)CC1	-45	5	43*	45*	53*	70*
CC(=O)N1CCN(c2ccc(N3CCN(Cc4ccccc4)[C@H](C)C3)c(C)c2)[C@@H](C)C1	nt	nt	22	14	nt	nt
COc1ccc2oc(C(=O)NCC3CCCO3)c(C)c2c1 (stereo not drawn)	-2	nt	4	17	nt	nt
COc1cc(O)cc(/C=C/c2ccccc2)c1	-11	41*	27*	4	9	nt	Neddyl inh conf=+
COc1ccc(C(CNC(=O)c2cccc(S(=O)(=O)Nc3ccc(F)cc3)c2)N2CCCCC2)cc1 (stereo not drawn)	7	-15	4	-1	nt	nt
Cc1ccc(-c2nn(-c3ccccc3)cc2/C=C/C(=O)Nc2nccs2)cc1	-2	nt	34*	52*	24	68*
NC(=O)C1CCN(c2nc3ccccc3nc2NS(=O)(=O)c2ccc(Br)cc2)CC1	28	16	-7	-3	nt	nt
CCCCN(CC)CCCNC(=O)c1cc2c(-c3ccc(OC)c(OC)c3)nn(C)c2s1	0	53*	34*	27*	72*	74*	Neddyl inh conf=i
CNc1ncn(-c2c(C)cccc2C)c(=O)n1	nt	nt	11	3	nt	nt
CN(Cc1ccccc1F)C(=O)CN1c2cccc3cccc(c23)S1(=O)=O	2	50*	30*	29*	41*	51*	Neddyl inh conf=+
O=C(Nc1ccc(-c2cc3ccccc3oc2=O)c(Cl)c1)c1cccnc1	5	nt	46*	62*	59*	82*
O=C(NC(CC1=CCCCC1)c1ccccc1)C(F)(F)F (stereo not drawn)	nt	nt	-13	3	nt	nt
Cc1cc(N/C(=C\C(=O)c2ccccc2)c2ccccc2)ccc1Br	nt	nt	2	15	nt	nt
O=C(Nc1ccc(Nc2ccncc2)cc1)c1ccc(Nc2ccnc3ccc([N+](=O)[O-])cc23)cc1	-6	33	46*	77*	75*	nt
SMILES	Cardio protect	Neddylation inh	ASAP1 GAP inh	ARFGAP1 inhibitor	ASAP1 GAP conf	ARFGAP1 confirm	others
Cc1sc(NC(=O)c2ccco2)c(CN2CCN(c3ccc(F)cc3)CC2)c1C	-5	29	-5	-1	nt	nt
COC(=O)c1cc(=O)nc(NN=Cc2ccccc2O)s1	nt	nt	-10	12	nt	nt
CCOc1ccc(C(=O)Nc2cccc(-c3cc4ccccc4oc3=O)c2)cc1[N+](=O)[O-]	-10	7	26*	42*	37*	46*
O=S1(=O)N[C@@H](Cc2ccccc2)COc2cc(N3CCCCC3)ccc21	nt	nt	-2	8	nt	nt
COC(=O)C1=C(C)N(Cc2ccccc2C(F)(F)F)C(=NCC2CC2)NC1c1ccc(F)cc1 (stereo not drawn)	nt	nt	-4	-2	nt	nt
COC(=O)c1ccc(COc2ccc(/C=C(\C#N)c3nc4ccccc4[nH]3)cc2OC)o1	70*	31	35*	61*	78*	108*
CC(=O)c1cccc(NC(=O)c2cccc3c(-c4cccnc4)coc23)c1	34	-6	35*	26*	26*	29*
O=C(COc1ccc2oc(-c3ccco3)cc(=O)c2c1)N1CCCCC1	5	nt	32*	80*	42*	72*
COC(=O)c1cc2c(c3c4ccccc4n(S(=O)(=O)c4ccccc4)c13)C(=O)N(Cc1ccc(C(F)(F)F)cc1)C2	nt	nt	0	-7	nt	nt
Cc1cc(C)c(C(=O)C(C)OC(=O)Cc2n[nH]c(=O)c3ccccc23)cc1C (stereo not drawn)	7	1	8	0	nt	nt
CCOc1ccc(C(=O)Nc2cc(-c3nc4ccccc4[nH]3)ccc2Cl)cc1[N+](=O)[O-]	-11	-14	69*	109*	123*	151*
COc1ccc(/C=N\NC(=O)c2ccc([N+](=O)[O-])c(C)c2)cc1COc1ccccc1C(N)=O	31	-28	47*	78*	88*	123*
Cc1ccc2[nH]c(=O)c(CN(CC3CCCO3)S(=O)(=O)c3c(C)ccc4nsnc34)cc2c1 (stereo not drawn)	34	-28	-4	5	nt	nt
COc1ccc([N+](=O)[O-])cc1NC(=O)c1ccc(Br)s1	-5	-1	38*	36*	54*	68*
Nc1ccc2nc(-c3cccc(-c4nc5ccc(N)cc5[nH]4)n3)[nH]c2c1	42	-13	+	+	+	+
O=C(/C=C/c1cn(-c2ccccc2)nc1-c1ccccc1)Nc1ccc(C(=O)O)cc1	-5	4	-2	20	nt	nt
Cc1cc(N2CCN(C)CC2)nc2ccc(NC(=O)c3cccnc3Cl)cc12	0	-6	49*	29*	25*	28*
CCOC(=O)/C(=C\Nc1ccc(OCc2ccccc2)cc1)NC(=O)c1ccccc1	nt	nt	-8	0	nt	nt
C=C1C[C@@H]2C[C@@H]2CN(S(=O)(=O)c2ccc(C)cc2)[C@@H]1c1ccco1	nt	-4	1	10	nt	nt
O=C(CSc1nnnn1-c1ccccc1)Nc1nsc(-c2ccc(Cl)cc2)n1	-7	-71	26*	44*	45*	58*
O=C(Nc1cccc(-c2cnc3ccccc3n2)c1)c1cccc(NC(=O)c2ccco2)c1	61*	-15	102*	101*	91*	126*
COc1ccc(/C=N\NC(=O)c2cc3c(ccc4ccccc43)o2)cc1O	24	45*	72*	28*	96*	76*	Neddyl inh conf=i

Bioassay records (PubChem BioAssay)
